Source: paper PMC2196299 (The Journal of Experimental Medicine, 1997)

Experiments:
human TAP = biological target: T1, human TAP (Homo sapiens, UniProt Q03518+Q03519); assay: TAP-dependent peptide translocation assay in SLO-permeabilized human cells; assay type: cell-based
T1 sequence (Q03518 1-748): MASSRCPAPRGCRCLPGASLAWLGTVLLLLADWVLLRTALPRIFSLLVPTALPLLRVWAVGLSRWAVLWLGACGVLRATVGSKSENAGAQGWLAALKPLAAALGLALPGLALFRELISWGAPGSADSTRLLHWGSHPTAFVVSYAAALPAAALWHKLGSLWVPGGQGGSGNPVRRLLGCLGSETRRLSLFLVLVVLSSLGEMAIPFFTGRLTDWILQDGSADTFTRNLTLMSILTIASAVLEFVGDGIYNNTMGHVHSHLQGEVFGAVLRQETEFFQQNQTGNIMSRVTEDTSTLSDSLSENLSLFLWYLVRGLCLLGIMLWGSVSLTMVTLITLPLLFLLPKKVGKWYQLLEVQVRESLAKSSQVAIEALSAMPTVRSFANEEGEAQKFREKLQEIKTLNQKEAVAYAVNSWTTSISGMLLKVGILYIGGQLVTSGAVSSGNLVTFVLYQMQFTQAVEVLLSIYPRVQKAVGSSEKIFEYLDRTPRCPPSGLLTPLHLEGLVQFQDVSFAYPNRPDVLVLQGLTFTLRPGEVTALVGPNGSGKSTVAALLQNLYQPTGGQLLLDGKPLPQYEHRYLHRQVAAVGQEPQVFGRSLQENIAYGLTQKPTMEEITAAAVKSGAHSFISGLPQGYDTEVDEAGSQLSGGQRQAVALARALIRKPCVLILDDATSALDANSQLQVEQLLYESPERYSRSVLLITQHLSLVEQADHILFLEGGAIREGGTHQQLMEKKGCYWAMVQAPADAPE
T1 sequence (Q03519 1-686): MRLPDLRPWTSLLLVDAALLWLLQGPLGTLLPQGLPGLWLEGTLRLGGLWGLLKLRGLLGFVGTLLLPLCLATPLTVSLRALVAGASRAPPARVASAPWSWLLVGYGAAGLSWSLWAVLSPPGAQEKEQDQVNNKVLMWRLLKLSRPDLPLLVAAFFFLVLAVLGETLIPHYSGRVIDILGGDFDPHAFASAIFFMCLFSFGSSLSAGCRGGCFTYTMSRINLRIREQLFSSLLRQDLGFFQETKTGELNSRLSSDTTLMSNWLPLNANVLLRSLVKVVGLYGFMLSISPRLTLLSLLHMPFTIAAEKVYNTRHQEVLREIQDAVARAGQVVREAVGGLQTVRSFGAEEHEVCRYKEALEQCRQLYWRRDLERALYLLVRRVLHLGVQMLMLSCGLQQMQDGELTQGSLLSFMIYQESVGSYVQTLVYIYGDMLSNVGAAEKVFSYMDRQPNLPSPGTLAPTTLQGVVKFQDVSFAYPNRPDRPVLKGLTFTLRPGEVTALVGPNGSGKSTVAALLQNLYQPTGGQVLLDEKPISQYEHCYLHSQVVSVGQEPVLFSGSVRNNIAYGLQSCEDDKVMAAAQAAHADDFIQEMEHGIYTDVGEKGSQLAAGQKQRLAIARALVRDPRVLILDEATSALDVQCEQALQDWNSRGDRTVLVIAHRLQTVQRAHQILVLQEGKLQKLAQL
Method in brief: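 Hmy2.C1R cells washed in KCl/Hepes transport buffer (pH 7.3) at 4°C, then permeabilized with streptolysin O (2 U/ml, 10 min, 37°C). 10^6 cells/sample incubated 10 min at 37°C with chloramine T-iodinated peptide library, ATP-generating system and test compound (3.3 μM, or a concentration series). Stopped with ice-cold EDTA/azide buffer, NP-40 lysed, Con A–Sepharose capture, γ counting. Percent of no-inhibitor transport, duplicates.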

human TAP1+2 = biological target: T2, human TAP1+2 (Homo sapiens, UniProt Q03518+Q03519); assay type: binding
T2 sequence (Q03518 1-748): T1 sequence (Q03518 1-748)
T2 sequence (Q03519 1-686): T1 sequence (Q03519 1-686)

murine TAP = biological target: T3, murine TAP (Mus musculus, UniProt P21958+P36371); conditions: cited from earlier work
T3 sequence (P21958 1-724): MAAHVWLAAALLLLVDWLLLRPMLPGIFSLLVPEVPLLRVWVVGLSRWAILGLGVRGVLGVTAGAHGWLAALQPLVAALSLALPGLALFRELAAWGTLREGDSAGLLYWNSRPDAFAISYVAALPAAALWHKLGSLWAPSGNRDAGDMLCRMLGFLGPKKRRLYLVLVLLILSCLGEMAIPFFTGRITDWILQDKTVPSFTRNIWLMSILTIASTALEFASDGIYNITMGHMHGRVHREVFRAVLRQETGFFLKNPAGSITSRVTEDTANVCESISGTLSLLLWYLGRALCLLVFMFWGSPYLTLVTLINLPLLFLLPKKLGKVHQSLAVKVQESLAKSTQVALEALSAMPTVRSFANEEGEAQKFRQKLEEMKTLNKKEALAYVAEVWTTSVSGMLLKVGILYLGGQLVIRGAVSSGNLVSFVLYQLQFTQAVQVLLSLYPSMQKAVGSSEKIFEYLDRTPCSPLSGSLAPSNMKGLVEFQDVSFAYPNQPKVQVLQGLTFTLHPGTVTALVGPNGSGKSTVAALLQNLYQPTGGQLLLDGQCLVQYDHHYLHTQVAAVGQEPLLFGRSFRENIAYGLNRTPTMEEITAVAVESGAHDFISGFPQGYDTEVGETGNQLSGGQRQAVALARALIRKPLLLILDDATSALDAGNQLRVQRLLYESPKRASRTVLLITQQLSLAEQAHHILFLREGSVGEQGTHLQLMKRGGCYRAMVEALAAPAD
T3 sequence (P36371 1-702): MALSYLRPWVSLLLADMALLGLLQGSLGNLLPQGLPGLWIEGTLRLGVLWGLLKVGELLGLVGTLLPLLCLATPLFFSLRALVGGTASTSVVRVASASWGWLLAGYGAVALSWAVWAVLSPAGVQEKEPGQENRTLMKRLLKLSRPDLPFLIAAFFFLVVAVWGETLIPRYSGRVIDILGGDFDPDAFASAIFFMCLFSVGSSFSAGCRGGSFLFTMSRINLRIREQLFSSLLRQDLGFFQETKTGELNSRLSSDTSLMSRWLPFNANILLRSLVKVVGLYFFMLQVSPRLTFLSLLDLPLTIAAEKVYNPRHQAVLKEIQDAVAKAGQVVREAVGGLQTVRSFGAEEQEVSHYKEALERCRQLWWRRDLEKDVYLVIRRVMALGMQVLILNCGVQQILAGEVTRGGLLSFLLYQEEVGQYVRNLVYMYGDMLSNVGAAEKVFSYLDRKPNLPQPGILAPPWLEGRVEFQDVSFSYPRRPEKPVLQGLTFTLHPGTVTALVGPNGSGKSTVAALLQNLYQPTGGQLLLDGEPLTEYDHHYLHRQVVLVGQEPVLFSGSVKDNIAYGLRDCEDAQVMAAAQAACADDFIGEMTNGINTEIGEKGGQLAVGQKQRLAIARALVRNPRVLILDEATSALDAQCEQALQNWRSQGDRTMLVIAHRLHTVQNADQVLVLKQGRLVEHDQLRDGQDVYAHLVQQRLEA

Row | Substance | TAP subunits labeled by cross-linking (human TAP1+2) | ability to block or inhibit mouse TAP (murine TAP) | also measured
1 | 1–35 Tpa: 1–35-mer polypeptide with photoactivable phenylalanine analogue Tpa coupled to its NH2 terminus | Both TAP1 and TAP2 subunits were photolabeled | – | block of TAP function compared with the unmodified 1–35 polypeptide (human TAP; data not shown): less efficiently
2 | 1–35: peptide corresponding to residues 1–35 of ICP47 | – | – | concentration at which full inhibition had just been reached (human TAP; human cell line Hmy2.C1R, chosen for the alanine scan, Fig. 3 D): 3.3 µM
3 | ICP47: herpes simplex virus immediate early protein, 87–amino acid cytosolic polypeptide, inhibitor of TAP | – | inability | –
4 | N-acetylated ICP47-1–53: ICP47-1–53 N-acetylated on the resin | – | – | effect of N-acetylation on the ability to inhibit TAP (human TAP; human cell line Hmy2.C1R, compared with 1–53 polypeptide, Fig. 3 E): no effect
5 | ^125I-labeled Tyr21 1–35 polypeptide: 1–35 polypeptide labeled with 125I at Tyr 21 | only TAP1 crosslinks | – | –
6 | rICP47: recombinant ICP47 from HSV-1 | – | unable to block | –
